We go through 34 molecules from ChEMBL document CHEMBL1122619, “Synthesis and antiarrhythmic and parasympatholytic properties of substituted phenols. 2. Amides” (J Med Chem, 1984).

The species named for assay [1] is Cavia porcellus. Put plainly: Anticholinergic activity is assessed in guinea pig ileum at 30 uM. The note with it: read-out: pA2 (converted).
Assay [2] is filed under the species Cavia porcellus. The assay is described as follows: Parasympatholytic activity was assessed from the ability to inhibit electrically stimulated contraction of isolated guinea pig ileum at 4 mg/L of base. Type of assay: functional. In a few lines: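 Electrically stimulated isolated guinea pig ileum, in which tension arises from stimulated acetylcholine release from postganglionic parasympathetic nerve terminals. After about 60 min equilibration, contractile tension was measured just before and during the steady-state response to test drug at 4 mg/L, calculated as free base.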

In assay [3] the test system is Canis familiaris. The assay is described as follows: Evaluated for ouabain-induced arrhythmia in anesthetized adult male mongrel dogs. Administered intravenously. The assay is classed as functional, Canis lupus familiaris. The gist of the method:
(§1)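 Adult male mongrel dogs (10–17 kg) anesthetized with pentobarbital (30 mg/kg iv) and intubated with spontaneous respiration. ECG lead II recorded. Ouabain given iv as boluses: 40 μg/kg, then 20 μg/kg at 30 min, then 10 μg/kg every 15 min until a stable ventricular arrhythmia (>95% ectopic ventricular complexes). Test drug given iv, doses calculated as free base.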

The species named for assay [4] is Cavia porcellus. The assay is described as follows: Anticholinergic activity is assessed in guinea pig ileum at 30 uM. The assay is classed as functional, organism-based. The note with it: read-out: pA2 (converted). The gist of the method: (§2)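 Isolated guinea pig ileum contracted with methacholine. Tissue washed between increasing methacholine concentrations. A single antagonist dose was given 15 min before each methacholine concentration. Methacholine EC50 (50% of maximal response) was found per muscle with and without antagonist. pA2 = −log KB, where KB = [antagonist]/((EC50 with/EC50 without) − 1). Doses calculated as free base.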

Assay [5] deals with Canis familiaris. The assay is described as follows: Compound was evaluated for ouabain-induced arrhythmia in anesthetized adult male mongrel dogs. Both ouabain and compound are administered intravenously; NA means not effective. The conditions noted are these: Canis lupus familiaris. Type of assay: functional, organism-based. In a few lines: as §1
The species named for assay [6] is Cavia porcellus. Put plainly: Anticholinergic activity is assessed in guinea pig ileum at 50 uM. The assay is classed as functional. The note with it: read-out: pA2 (converted). The gist of the method:
as §2

The test system of assay [7] is Canis familiaris. Put plainly: Compound was evaluated for ouabain-induced arrhythmia in anesthetized adult male mongrel dogs. Both ouabain and compound are administered intravenously; NA = inactive up to 30 mg/kg. The note with it: Canis lupus familiaris. The assay is classed as functional, organism-based. On the set-up: dose 30 mg/kg. The gist of the method:
as §1

Assay [8] is filed under the species Cavia porcellus. The assay is described as follows: Anticholinergic activity is assessed in guinea pig ileum at 10 uM. Type of assay: functional. The conditions noted are these: read-out: pA2 (converted). In a few lines:
as §2

The source made the active and inactive calls. The calls are words filed in the database; no cut-off is given here.

For the molecule `O=C(Nc1cc(CN2CCCC2)c(O)c(CN2CCCC2)c1)c1ccccc1`, the Kb in the assay filed under Cavia porcellus [1] is 10 µM. The molecule further gave an Inhibition in the assay listed under Cavia porcellus [2] of 30%. In addition, the Dose in the assay with Canis familiaris [3] was 3.4 mg/kg.
Consider `COc1ccc(C(=O)Nc2cc(CN3CCCC3)c(O)c(CN3CCCC3)c2)cc1`, for which the Inhibition in the assay filed under Cavia porcellus [2] was found to be 24%. The same molecule gave a Dose with Canis familiaris [3] of 7.3 mg/kg.
Molecule `O=C(Nc1cc(CN2CCCC2)c(O)c(CN2CCCC2)c1)c1ccc(Cl)cc1` registered an Inhibition in the assay listed under Cavia porcellus [2] of 49%. This molecule also showed a Dose in the assay with Canis familiaris [3] of 1.5 mg/kg.
Consider `Cc1ccccc1C(=O)Nc1cc(CN2CCCC2)c(O)c(CN2CCCC2)c1.Cl.Cl`, for which, in the assay filed under Cavia porcellus [4], the Kb was 19.5 µM. The Inhibition in the assay listed under Cavia porcellus [2] was determined as 9%. This molecule displayed a Dose in the assay on Canis familiaris [3] of 2.7 mg/kg.
Take `Cl.Cl.O=C(Nc1cc(CN2CCCC2)c(O)c(CN2CCCC2)c1)c1cccc(Cl)c1`: in the assay filed under Cavia porcellus [2], the Inhibition is on record as 37%. The molecule further came in with a Dose with Canis familiaris [3] of 3.8 mg/kg.
`Cl.Cl.O=C(Nc1cc(CN2CCCC2)c(O)c(CN2CCCC2)c1)c1ccc(Cl)cc1Cl`: the DOSE result in the assay on Canis familiaris [5] is “Not effective”. Besides, in the assay filed under Cavia porcellus [2], the Inhibition was 11%.
Regarding `O=C(Nc1cc(CN2CCCC2)c(O)c(CN2CCCC2)c1)c1ccc([N+](=O)[O-])cc1`, the Inhibition in the assay filed under Cavia porcellus [2] is reported as 24%. Moreover, in the assay with Canis familiaris [3], the Dose was determined as 11 mg/kg.
In the same order, the values of `Cl.Cl.O=C(NCc1cc(CN2CCCC2)c(O)c(CN2CCCC2)c1)c1ccccc1C(F)(F)F` are 8% and 1.9 mg/kg.
In the same order, the values of `Cl.O=C(Nc1cc(CN2CCCC2)c(O)c(CN2CCCC2)c1)c1cccc(C(F)(F)F)c1` are 62% and 2.3 mg/kg.
In the case of `O=C(Nc1cc(CN2CCCC2)c(O)c(CN2CCCC2)c1)c1cccs1`, the Kb in the assay listed under Cavia porcellus [4] is 15.8 µM. Further, the Inhibition in the assay filed under Cavia porcellus [2] amounted to 44%. Further, the Dose in the assay on Canis familiaris [3] was 2 mg/kg.
For `Cl.Cl.O=C(Nc1cc(CN2CCCC2)c(O)c(CN2CCCC2)c1)c1c(Cl)cccc1Cl`, the Inhibition in the assay filed under Cavia porcellus [2] stood at 14%. In the assay with Canis familiaris [3], this molecule yielded a Dose of 4.6 mg/kg. In the assay filed under Cavia porcellus [6], the Kb was 4.68 µM.
In the assay filed under Cavia porcellus [2], `COc1cc(C(=O)Nc2cc(CN3CCCC3)c(O)c(CN3CCCC3)c2)cc(OC)c1OC.Cl.Cl` showed an Inhibition of 6%. In the assay on Canis familiaris [7], the DOSE entry was “inactive”.
`Nc1ccc(C(=O)Nc2cc(CN3CCCC3)c(O)c(CN3CCCC3)c2)cc1` registered an Inhibition in the assay filed under Cavia porcellus [2] of 0%. Further, the Dose in the assay on Canis familiaris [3] amounted to 4.5 mg/kg.
As for `C=C[C@H]1CN2CC[C@H]1C[C@@H]2[C@@H](O)c1ccnc2ccc(OC)cc12` [QUINIDINE], the Inhibition in the assay listed under Cavia porcellus [2] is recorded as 62%. For the same molecule, in the assay with Canis familiaris [3], the Dose is 10.5 mg/kg. Moreover, the Kb in the assay listed under Cavia porcellus [8] is 1 µM.
In the assay filed under Cavia porcellus [2], `Cl.Cl.O=C(NCc1cc(CN2CCCC2)c(O)c(CN2CCCC2)c1)c1ccc(C(F)(F)F)cc1` displayed an Inhibition of 50%. Besides, the Dose with Canis familiaris [3] came to 4.5 mg/kg.
The like results for `Oc1c(CN2CCCC2)cc(Nc2ncnc3ccccc23)cc1CN1CCCC1` [CHANGROLIN] were, in that order, 43% and 5.5 mg/kg.
The like results for `O=C(NCc1cc(CN2CCCC2)c(O)c(CN2CCCC2)c1)c1ccccc1` were, in that order, 34% and 3 mg/kg.
The like results for `Cl.Cl.O=C(NCc1cc(CN2CCCC2)c(O)c(CN2CCCC2)c1)c1cccc(Cl)c1` were, in that order, 78% and 9 mg/kg.
With `Cc1ccsc1C(=O)Nc1cc(CN2CCCC2)c(O)c(CN2CCCC2)c1`, the Dose in the assay with Canis familiaris [3] is 1.6 mg/kg.
In the case of `O=C(Cc1cccs1)Nc1cc(CN2CCCC2)c(O)c(CN2CCCC2)c1`, the DOSE result with Canis familiaris [5] is “Not effective”. In the assay filed under Cavia porcellus [2], this molecule returned an Inhibition of 13%.
In the assay filed under Cavia porcellus [2], `Cl.Cl.O=C(NCc1cc(CN2CCCC2)c(O)c(CN2CCCC2)c1)c1ccccc1Cl` displayed an Inhibition of 19%. This molecule registered a Dose in the assay on Canis familiaris [3] of 2.5 mg/kg. In the assay filed under Cavia porcellus [6], the Kb was 12 µM.
With `Cl.Cl.O=C(NCc1cc(CN2CCCC2)c(O)c(CN2CCCC2)c1)c1ccc(Cl)cc1`, the Inhibition in the assay filed under Cavia porcellus [2] is on record as 56%. The same molecule yielded a Dose in the assay on Canis familiaris [3] of 3.7 mg/kg.
The like results for `Cc1ccc(C(=O)Nc2cc(CN3CCCC3)c(O)c(CN3CCCC3)c2)cc1` were, in that order, 22% and 3 mg/kg.
In the same order, the values of `O=C(Nc1cc(CN2CCCC2)c(O)c(CN2CCCC2)c1)c1ccc(C(F)(F)F)cc1` are 42% and 5.3 mg/kg.
`O=C(Nc1cc(CN2CCCC2)c(O)c(CN2CCCC2)c1)c1ccccc1Cl` gave an Inhibition in the assay filed under Cavia porcellus [2] of 0%. In addition, in the assay with Canis familiaris [3], the Dose was determined as 5 mg/kg. The Kb in the assay filed under Cavia porcellus [6] is 7.59 µM.
`Cc1cccc(C(=O)Nc2cc(CN3CCCC3)c(O)c(CN3CCCC3)c2)c1.Cl.Cl` displayed an Inhibition in the assay listed under Cavia porcellus [2] of 32%. Besides, the Dose in the assay with Canis familiaris [3] was 5.2 mg/kg.
Molecule `Cl.Cl.O=C(Nc1cc(CN2CCCC2)c(O)c(CN2CCCC2)c1)c1ccccc1C(F)(F)F` displayed an Inhibition in the assay filed under Cavia porcellus [2] of 0%. In the assay on Canis familiaris [3], this molecule registered a Dose of 6.5 mg/kg. Moreover, the Kb in the assay filed under Cavia porcellus [6] is 17.4 µM.
`O=C(Nc1cc(CN2CCCC2)c(O)c(CN2CCCC2)c1)c1cc(Br)sc1Br` returned a Dose with Canis familiaris [3] of 4.3 mg/kg.
`Cl.Cl.O=C(NCc1cc(CN2CCCC2)c(O)c(CN2CCCC2)c1)c1cccc(C(F)(F)F)c1` displayed an Inhibition in the assay filed under Cavia porcellus [2] of 72%. This molecule returned a Dose with Canis familiaris [3] of 5.5 mg/kg.
Consider `Cc1ccc(C(=O)Nc2cc(CN3CCCC3)c(O)c(CN3CCCC3)c2)s1`, for which, in the assay on Canis familiaris [3], the Dose turned out to be 4.3 mg/kg.
Regarding `Cc1cccc(C)c1C(=O)Nc1cc(CN2CCCC2)c(O)c(CN2CCCC2)c1.Cl.Cl`, the Inhibition in the assay listed under Cavia porcellus [2] is 15%. Also, in the assay with Canis familiaris [3], the Dose stood at 3.2 mg/kg. In the assay filed under Cavia porcellus [6], the Kb was 5.5 µM.
Take `COc1ccccc1C(=O)Nc1cc(CN2CCCC2)c(O)c(CN2CCCC2)c1.Cl.Cl`: in the assay listed under Cavia porcellus [2], the Inhibition is recorded as 31%. Further, the Dose in the assay on Canis familiaris [3] was 3 mg/kg.
The like results for `CCN(CC)CCNC(=O)c1ccc(N)cc1` [PROCAINAMIDE] were, in that order, 0% and 29 mg/kg.
For `CC(C)N(CCC(C(N)=O)(c1ccccc1)c1ccccn1)C(C)C` (stereo not given) [DISOPYRAMIDE], the Kb in the assay filed under Cavia porcellus [1] is 0.363 µM. The same molecule displayed an Inhibition in the assay listed under Cavia porcellus [2] of 81%. The molecule also registered a Dose in the assay with Canis familiaris [3] of 4.4 mg/kg.
